iPSC survival up: enhancers of human iPSC single-cell survival. hiPSC single-cell survival, ATPlite luminescence; 100% = ROCK inhibitor wells, 0% = DMSO. survival enhancement, % at 20 µM. hit rate 0.044% among 360,000. AID 602274; in the data active means survival enhancement above about 18%;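 further: cells exposed to compounds for 16 hours before the ATP read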
MIN6 prolif: MIN6 beta-cell proliferation induction; MIN6 cells proliferation, ATPlite luminescence, 48 h; cells starved in 0.2% serum; 100% = growth in 10% serum; proliferation, % at 10 µM; hit rate 0.29% among 330,000;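 active means compounds whose signal lies at least 3.5 SD above the mean of all wells on their plate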;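 further: 0% = DMSO-treated cells in low-serum medium and 100% = 10% serum control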
Apaf1 inhib: blocks human Apaf-1 apoptosome activity | O14727 | reconstituted apoptosome caspase-3 activity, DEVD-Rh110 fluorescence | inhibition, % at 20 µM | hit rate 0.71% among 330,000 | AID 489030; active means inhibition of at least 40% at 20 µM;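 further: plate controls were DMSO wells for no effect and DEVD-CHO caspase inhibitor wells for full effect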
Target sequence (O14727 whole entry, looked up): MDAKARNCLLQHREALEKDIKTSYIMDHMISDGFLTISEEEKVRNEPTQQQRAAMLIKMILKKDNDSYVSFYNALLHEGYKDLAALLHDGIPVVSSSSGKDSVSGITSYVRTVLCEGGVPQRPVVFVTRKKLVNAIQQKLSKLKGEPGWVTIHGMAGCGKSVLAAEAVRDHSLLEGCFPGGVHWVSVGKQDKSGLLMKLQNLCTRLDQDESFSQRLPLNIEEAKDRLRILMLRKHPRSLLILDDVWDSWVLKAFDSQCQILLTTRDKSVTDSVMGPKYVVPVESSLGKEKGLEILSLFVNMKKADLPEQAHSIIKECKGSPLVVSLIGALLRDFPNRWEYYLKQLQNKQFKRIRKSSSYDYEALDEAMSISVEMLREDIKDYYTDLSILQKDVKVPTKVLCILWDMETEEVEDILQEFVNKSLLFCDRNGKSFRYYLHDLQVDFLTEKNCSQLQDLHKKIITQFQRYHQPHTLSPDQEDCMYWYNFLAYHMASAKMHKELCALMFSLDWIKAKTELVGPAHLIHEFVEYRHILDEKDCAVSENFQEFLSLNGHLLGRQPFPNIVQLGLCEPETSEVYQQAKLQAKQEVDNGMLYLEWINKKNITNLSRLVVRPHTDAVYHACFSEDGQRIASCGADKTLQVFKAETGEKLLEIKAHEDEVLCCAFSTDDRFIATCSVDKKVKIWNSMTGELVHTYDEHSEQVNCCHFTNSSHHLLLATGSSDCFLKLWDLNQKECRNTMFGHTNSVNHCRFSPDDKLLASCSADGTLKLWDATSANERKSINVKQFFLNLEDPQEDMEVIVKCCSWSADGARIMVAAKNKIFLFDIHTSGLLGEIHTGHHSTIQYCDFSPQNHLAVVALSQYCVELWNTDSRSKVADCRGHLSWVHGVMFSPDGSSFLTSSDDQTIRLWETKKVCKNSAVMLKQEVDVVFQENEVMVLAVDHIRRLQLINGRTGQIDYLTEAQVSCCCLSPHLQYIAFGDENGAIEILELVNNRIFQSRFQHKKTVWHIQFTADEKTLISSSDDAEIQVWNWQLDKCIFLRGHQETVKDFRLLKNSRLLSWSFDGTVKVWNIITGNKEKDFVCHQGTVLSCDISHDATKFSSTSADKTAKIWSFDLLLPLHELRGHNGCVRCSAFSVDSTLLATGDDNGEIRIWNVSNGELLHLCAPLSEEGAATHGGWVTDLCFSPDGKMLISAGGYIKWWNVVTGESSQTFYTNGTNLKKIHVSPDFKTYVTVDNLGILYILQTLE
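Material: reconstituted apoptosome with Apaf-1, cytochrome c, caspase-9, procaspase-3, dATP / Buffer or medium: pH 7.5 Hepes buffer with CHAPS, BSA, DTT / Also added: cytochrome c with DEVD-Rh110 / Schedule: compound with Apaf-1, dATP, procaspase-3 30 min, then 50 min reaction, room temperature / Technique: rhodamine 110 fluorescence at Ex 480/Em 540 nm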
Granule exo inh: lytic granule exocytosis inhibition; TALL-104 LAMP-1 surface exposure, flow cytometry; cells stimulated with thapsigargin and PMA; inhibition, % at 10 µM; hit rate 0.66% among 360,000; AID 651702;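 active means inhibition above about 55%, limit read from the data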
MPTP block: permeability transition pore inhibition; isolated mouse mitochondria, Ca2+ swelling absorbance, 30 min; inhibition, % at 10 µM; hit rate 1.4% among 360,000;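 active means inhibition of 50% or more, scaled per plate between neutral and stimulator controls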;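 further: 0% = DMSO wells given calcium and 100% = 1 mM EGTA wells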
UBC13 polyUb: inhibitors of human UBC13 polyubiquitin chain formation; P61088; TR-FRET; inhibition, % at 20 µM; hit rate 0.47% among 330,000; in the data active means inhibition above about 45%, passing the limit was not always enough
* marks the source's active call; other numbers are inactive results. Sampled rows, rich in hits. Any-hit rate of the full collection: about 3%.

How did COc1cccc(/C=N/NC(=O)c2ccc(-c3ccccc3)cc2)c1O do in these assays?
iPSC survival up: -1; MIN6 prolif: -3; Apaf1 inhib: -6; Granule exo inh: 59*; MPTP block: 6; UBC13 polyUb: -17

How did Cn1c2ccccc2c(=O)n2c(=O)c3ccccc3cc12 do in these assays?
MIN6 prolif: -1; Apaf1 inhib: 98*; UBC13 polyUb: -7

What do the screens show for `CCn1c(=N)n(CC(=O)c2ccc(Cl)c(Cl)c2)c2ccccc21`?
iPSC survival up: 0; MIN6 prolif: -5; Apaf1 inhib: 22; Granule exo inh: 37; MPTP block: 0; UBC13 polyUb: 10

Results for CC(C)(c1ccccc1)c1ccc(OCC2CO2)cc1 (configuration not stated) ?
iPSC survival up: 0; MIN6 prolif: 0; Apaf1 inhib: 13; Granule exo inh: 56*; MPTP block: 1; UBC13 polyUb: 5

What do the screens show for `Cc1sc2nc(CSC(C)C(=O)Nc3cc(S(C)(=O)=O)ccc3Cl)[nH]c(=O)c2c1C` (configuration not stated)?
iPSC survival up: 0; MIN6 prolif: -1; Apaf1 inhib: 6; Granule exo inh: -4; MPTP block: 1; UBC13 polyUb: 0

What do the screens show for `CC1=CC(=Nc2c(C)n(C)n(-c3ccccc3)c2=O)C=CC1=O`?
MIN6 prolif: -6; Apaf1 inhib: 43*; UBC13 polyUb: -39

What do the screens show for `Cc1ccccc1NC(=S)NCc1ccc(Cl)cc1`?
iPSC survival up: 0; MIN6 prolif: -4; Apaf1 inhib: -12; Granule exo inh: -2; MPTP block: 8; UBC13 polyUb: -1

How did CCc1ccc2c(c1)Sc1ccccc1CC2N1CCN(C)CC1 (configuration not stated) do in these assays?
iPSC survival up: 0; MIN6 prolif: -4; Apaf1 inhib: 7; Granule exo inh: 58*; MPTP block: -6; UBC13 polyUb: 14

Results for O=C(CN1C(=O)/C(=C\c2ccccc2Br)Oc2ccccc21)NCCCN1CCOCC1 ?
iPSC survival up: 0; MIN6 prolif: -7; Apaf1 inhib: 15; Granule exo inh: 34; MPTP block: 0; UBC13 polyUb: 43

What do the screens show for `Fc1ccc(NC(=S)Nc2cccc3ccccc23)cc1`?
iPSC survival up: 0; MIN6 prolif: -5; Apaf1 inhib: 85*; Granule exo inh: 12; MPTP block: 17; UBC13 polyUb: -37

How did O=C(Nc1cccnc1Cl)c1cccnc1Cl do in these assays?
iPSC survival up: 23*; MIN6 prolif: -5; Apaf1 inhib: 10; Granule exo inh: 1; MPTP block: -1; UBC13 polyUb: -5

Results for Cc1c(C=O)c2cc(OCc3ccccc3)ccc2n1C ?
iPSC survival up: -1; MIN6 prolif: 0; Apaf1 inhib: 2; Granule exo inh: 69*; MPTP block: 2; UBC13 polyUb: 14

How did CCc1ccc(S(=O)(=O)/N=C2/C=C(Sc3ncn[nH]3)C(=O)c3ccccc32)cc1 do in these assays?
iPSC survival up: -4; Granule exo inh: 98*; MPTP block: 8

Results for Cc1ccc2c(c1)c1c3n2CCN(CCC(=O)O)C3CCC1 (configuration not stated) ?
iPSC survival up: 2; MIN6 prolif: -1; Apaf1 inhib: -10; Granule exo inh: -10; MPTP block: 0; UBC13 polyUb: 8

What do the screens show for `CC(C)c1ccc(NC(=S)Nc2cccc3ccccc23)cc1`?
iPSC survival up: -1; MIN6 prolif: -8; Apaf1 inhib: 84*; Granule exo inh: 12; MPTP block: 7; UBC13 polyUb: inconclusive

How did Cc1cccc(Cn2c(NC3CCCC3)nc3c2c(=O)[nH]c(=O)n3C)c1 do in these assays?
iPSC survival up: 0; Granule exo inh: -2; MPTP block: 0

Results for CCOC(=O)c1ccc(N2CSC3=C(C#N)C(c4ccc(OC)cc4OC)CC(=O)N3C2)cc1 (configuration not stated) ?
iPSC survival up: -1; MIN6 prolif: -4; Apaf1 inhib: 50*; Granule exo inh: 3; MPTP block: 1; UBC13 polyUb: -12

What do the screens show for `O=C(Nc1ccc(Cl)c(S(=O)(=O)N2CCOCC2)c1)c1ccc(OCC2CCCO2)cc1` (configuration not stated)?
iPSC survival up: 0; MIN6 prolif: 1; Apaf1 inhib: 12; Granule exo inh: 94*; MPTP block: 5; UBC13 polyUb: 2

Results for COc1ccc2[nH]cc(CCNC(=O)CC[C@H]3O[C@@H](n4cc(C)c(=O)[nH]c4=O)C[C@@H]3O)c2c1 ?
iPSC survival up: -1; Apaf1 inhib: 3; Granule exo inh: 14; MPTP block: 0

What do the screens show for `COc1ccc(S(=O)(=O)Nc2ccc3c(c2)C(=O)N([C@H](C)CO)C[C@H](C)[C@@H](CN(C)C(=O)NC2CCCCC2)O3)cc1`?
iPSC survival up: 22*; MIN6 prolif: -1; Apaf1 inhib: -1; Granule exo inh: 8; MPTP block: -2; UBC13 polyUb: -6

How did NC(=S)N/N=C1\c2ccccc2-c2c(C(=O)O)cccc21 do in these assays?
iPSC survival up: 0; MIN6 prolif: 0; Apaf1 inhib: -4; Granule exo inh: -1; MPTP block: -1; UBC13 polyUb: -6

How did COC(=O)c1cn(CCC#N)nc1-c1ccc2ccccc2c1 do in these assays?
iPSC survival up: 1; MIN6 prolif: 1; Apaf1 inhib: 2; Granule exo inh: -4; MPTP block: 1; UBC13 polyUb: 1

What do the screens show for `C=CCNC(=S)Nc1ccc(Br)cc1F`?
iPSC survival up: -1; MIN6 prolif: -3; Apaf1 inhib: -1; Granule exo inh: 5; MPTP block: 9; UBC13 polyUb: -15

How did Cc1cccc(CS(=O)(=O)c2ncc(Cl)c(C(=O)NCc3ccc4c(c3)OCO4)n2)c1 do in these assays?
iPSC survival up: 0; MIN6 prolif: -7; Apaf1 inhib: 2; Granule exo inh: 64*; MPTP block: -1; UBC13 polyUb: 26

Results for COc1ccc(-n2c(C)c(C)c3c(NCCN(C)C)ncnc32)cc1 ?
iPSC survival up: -1; MIN6 prolif: -1; Apaf1 inhib: -4; Granule exo inh: -7; MPTP block: 0; UBC13 polyUb: 5

Results for CCc1ccc(OCC(=O)NNC(=S)NC(=O)C2CC2)c(Br)c1 ?
iPSC survival up: 0; MIN6 prolif: -7; Apaf1 inhib: -8; Granule exo inh: 3; MPTP block: 0; UBC13 polyUb: 72*

What do the screens show for `COC(=O)CCC(=O)OC1(C)C(=O)C=C2C=C(C3CC3)N(Cc3ccccc3)C=C2C1=O` (configuration not stated)?
iPSC survival up: 0; MIN6 prolif: -2; Apaf1 inhib: 42*; Granule exo inh: -8; MPTP block: 0; UBC13 polyUb: -66

Results for O=C(NCc1ccc(F)cc1)C(c1ccccc1)N(C(=O)c1csnn1)c1ccccc1 (configuration not stated) ?
iPSC survival up: 0; MIN6 prolif: 3; Apaf1 inhib: 4; Granule exo inh: 53; MPTP block: -1; UBC13 polyUb: 5

Results for Cc1ccc(NC(=O)COC(=O)CCC(=O)c2cccs2)c(Br)c1 ?
iPSC survival up: 2; MIN6 prolif: 2; Apaf1 inhib: -3; Granule exo inh: 75*; MPTP block: 1; UBC13 polyUb: 6

High-throughput results as filed in PubChem BioAssay.
